The target of this assay is T1, Interleukin-5 (Mus musculus) (UniProt P04401).
T1 sequence (whole entry): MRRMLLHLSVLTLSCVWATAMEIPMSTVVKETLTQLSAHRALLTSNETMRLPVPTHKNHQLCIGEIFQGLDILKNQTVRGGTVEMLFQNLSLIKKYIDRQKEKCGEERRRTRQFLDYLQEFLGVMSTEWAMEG
Nature of the assay: Inhibition of IL-5 in mouse Y16 cells at 30 uM after 48 hrs by WST1 assay. In kind it is cell-based. In outline:
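IL-5-dependent pro-B Y16 cells cultured 48 h with 3 units/mL mIL-5, with or without test sample. Proliferation read as cell metabolism by WST-1 reduction. […] Values are means of three independent experiments.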
On the technique in general: Tetrazolium assays rely on reduction of a dye to a coloured formazan, in cell work by metabolically active cells.

The source of these data is ChEMBL document CHEMBL2146398, “Novel interleukin-5 inhibitors based on hydroxyethylaminomethyl-4H-chromen-4-one scaffold” (Bioorg Med Chem, 2012).

One may read the inhibition as the change of the read-out against control, counted positive when it falls. Low readings indicate a weak effect, high ones a strong effect.

The compound `O=c1c(CN(CCO)Cc2ccncc2)coc2cccc(OCC3CCCCC3)c12` gave an inhibition of 94%.

In turn, `CCCN(CCO)Cc1coc2cccc(OCC3CCCCC3)c2c1=O` registered an inhibition of 93.7%.

`Cc1ccc(CN(CCO)Cc2coc3cccc(OCC4CCCCC4)c3c2=O)cc1` yielded an inhibition of 94.3%.

Consider `O=c1c(CN(CCO)C2CCCCC2)coc2cccc(OCC3CCCCC3)c12`, for which the inhibition came out at 94.5%.

On to `O=c1c(CN(CCO)c2ccccc2)coc2cccc(OCC3CCCCC3)c12`, for which the inhibition came to 94.4%.

`O=c1c(CN(CCO)Cc2ccccc2)coc2cccc(OCC3CCCCC3)c12` came in with an inhibition of 94.8%.

Regarding `CCN(CCO)Cc1coc2cccc(OCC3CCCCC3)c2c1=O`, the inhibition was 79.2%.

`COc1ccc(CN(CCO)Cc2coc3cccc(OCC4CCCCC4)c3c2=O)cc1`: the inhibition was 94.1%.

For the compound `CC(C)N(CCO)Cc1coc2cccc(OCC3CCCCC3)c2c1=O`, the inhibition stood at 90.2%.

`CN(CCO)Cc1coc2cccc(OCC3CCCCC3)c2c1=O` displayed an inhibition of 56%.

Take `O=c1c(CN(CCO)Cc2ccc(Cl)cc2)coc2cccc(OCC3CCCCC3)c12`: the inhibition turned out to be 93.4%.

Take `O=c1c(CN(CCO)CC2CCCCC2)coc2cccc(OCC3CCCCC3)c12`: the inhibition came to 94.7%.

`O=c1c(CN(CCO)Cc2ccc(O)cc2)coc2cccc(OCC3CCCCC3)c12`: the inhibition turned out to be 93.7%.

`CCCCN(CCO)Cc1coc2cccc(OCC3CCCCC3)c2c1=O` registered an inhibition of 94%.
